Assay [1] relates to Canis familiaris. Description: Evaluated for the antiarrhythmic activity in conscious dogs after myocardial infarction by observing 50% reduction in ectopic rate.. The assay is classed as functional, Canis lupus familiaris, Heart. The method in brief: (§1)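 After 30-45 min of adjustment with lead II ECG recording (about 80-85% ectopic complexes), drug was given iv through a foreleg vein in 0.5 mL increments at 2-min intervals. Dosing stopped at sinus rhythm or 3.0 mg/kg total.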

Assay [2] deals with Canis familiaris. Description: Evaluated for the antiarrhythmic activity in conscious dogs after myocardial infarction by observing for conversion to sinus rhythm. It is filed as functional, Canis lupus familiaris, Heart. The method in brief: as §1
Assay [3] has as its system Canis familiaris. Put plainly: Compound was tested for its activity against altering of mean arterial blood pressure when administered with a dose of 25 ug/Kg; Could not significantly alter. The assay is classed as functional, organism-based. The settings on record: Canis lupus familiaris; Artery. The method in brief:
(§2)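 Anesthetized dogs with no cardiac insult were allowed about 30 min to stabilize after surgery, then given 25 µg/kg iv, followed by 50 µg/kg 30 min later. Arterial pressure, lead II ECG from limb needle electrodes, ECG-derived heart rate and left ventricular dp/dt at 50 mmHg developed pressure were recorded at 100 mm/s. Values before and 5 min after dosing were compared by Student's t test, p < 0.05.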

The test system of assay [4] is Canis familiaris. Put plainly: Heart beat rate was measured in dogs after 5 min of administration of 25 ug/Kg dose of the compound. It is filed as functional, Canis lupus familiaris. The method in brief: as §2
The test system of assay [5] is Canis familiaris. Put plainly: Heart beat rate was measured in dogs after subsequent administration of 50 micorg/Kg 30 min after administration of 25 ug/Kg dose of the compound. The assay is classed as functional, Canis lupus familiaris. The method in brief:
as §2

Assay [6] is filed under the species Canis familiaris. Description: Heart beat rate was measured in dogs prior to the treatment with compound. The assay is classed as functional, Canis lupus familiaris. The method in brief: as §2
The subject of assay [7] is Canis familiaris. Description: Myocardial contractility was measured in dogs after 5 min of administration of 25 ug/Kg dose of the compound. The assay is classed as functional, Canis lupus familiaris, Myocardium. In a few lines: as §2
The species named for assay [8] is Canis familiaris. Description: Myocardial contractility was measured in dogs prior to the treatment with compound. It is filed as functional, Canis lupus familiaris, Myocardium. The method in brief:
as §2

`CN1CCC(=C2c3ccccc3C=Cc3ccccc32)CC1` [CYPROHEPTADINE]: the figures for the Dose in the assay on Canis familiaris [1] and in the assay on Canis familiaris [2] were 0.69 µM/kg and 1.04 µM/kg, respectively.

As to `C[N+]1(C)CCC(=C2c3ccccc3C=Cc3ccccc32)CC1.[I-]`, the Activity entry in the assay with Canis familiaris [3] is given as “Could not significantly alter”; with Canis familiaris [7] it was 3250 mmHg s-1; in the assay filed under Canis familiaris [8], 2333 mmHg s-1. In addition, the Dose with Canis familiaris [1] was 0.03 µM/kg; with Canis familiaris [2], 0.042 µM/kg. Moreover, the Heart beat with Canis familiaris [4] is recorded as 174 beats min-1; in the assay with Canis familiaris [5], 196 beats min-1; in the assay listed under Canis familiaris [6] it was 148 beats min-1.

Turning to `CN(C)CCC=C1c2ccccc2CCc2ccccc21` [AMITRIPTYLINE], the values for the Dose in the assay on Canis familiaris [1] and in the assay on Canis familiaris [2] were 3.97 µM/kg and 4.69 µM/kg, respectively.

In the case of `CCN(CC)CC(=O)Nc1c(C)cccc1C.Cl`, the Dose stood at 5.54 µM/kg in the assay on Canis familiaris [1] and 9.97 µM/kg in the assay on Canis familiaris [2].

In the case of `CN(C)CCC=C1c2ccccc2C=Cc2ccccc21` [CYCLOBENZAPRINE], the Dose with Canis familiaris [1] was 3.99 µM/kg; in the assay on Canis familiaris [2] it was 6.17 µM/kg.

For the origin of these results see ChEMBL document CHEMBL1121565, “Antiarrhythmic activity of amitriptyline analogues in conscious dogs after myocardial infarction: cyproheptadinium methiodide” (1980).
